# OX1R antag-1: antagonists of human orexin 1 receptor (OX1R); inhibition, % at 6.6 µM; actives 1.8% (n = 330,000); OX1R-expressing cells, FRET antagonist read-out; AID 485270; in the data active means inhibition mostly above about 38%, no sharp cut-off; inactive means mostly below about 40%;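 further: 0% = agonist challenge alone and 100% = reference antagonist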
# Target sequence (O43613 whole entry, looked up): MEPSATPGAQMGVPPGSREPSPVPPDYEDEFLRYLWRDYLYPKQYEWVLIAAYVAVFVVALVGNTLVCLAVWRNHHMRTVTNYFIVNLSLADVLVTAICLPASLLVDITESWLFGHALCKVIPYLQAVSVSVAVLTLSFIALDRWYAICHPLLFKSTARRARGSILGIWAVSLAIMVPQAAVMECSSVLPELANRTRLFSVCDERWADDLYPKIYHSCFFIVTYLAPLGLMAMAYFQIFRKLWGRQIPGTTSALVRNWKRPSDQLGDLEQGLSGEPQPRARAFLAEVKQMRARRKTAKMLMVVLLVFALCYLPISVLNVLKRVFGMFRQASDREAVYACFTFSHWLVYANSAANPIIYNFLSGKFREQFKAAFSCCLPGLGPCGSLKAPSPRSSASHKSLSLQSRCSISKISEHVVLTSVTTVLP
# CHO parental Ca: counter-screen: ATP calcium response change in parental CHO cells. parental CHO-K1, ATP-induced calcium, Fluo-8 fluorescence. inhibition, % at 5.6 µM. actives 0.63% (n = 330,000);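 active means inhibition above that plate's mean sample inhibition plus 3 SD, cut at about 26% in these data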;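 further: 0% = ATP-challenged DMSO wells and 100% = DMSO wells without ATP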
#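 Test system: untransfected parental CHO cell line. Compound: one dose, 5.6 µM nominal. Detection: intracellular calcium via Fluo-8 no-wash fluorescent dye. Measure: % inhibition. Benchmarks: ATP-challenged DMSO wells low, unchallenged DMSO wells high.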
# OX1R antag-2: blocks the human orexin 1 receptor; AID 434989; inhibition, % at 5 µM; actives 0.43% (n = 330,000); CHO/OX1R cells, Fluo-8 calcium fluorescence, orexin A;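 active means inhibition above its plate's threshold, mean inhibition of all tested compounds on the plate plus 3 SD, cut at about 37% in these data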;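 further: 0% = orexin A challenge wells and 100% = SB-334867-A antagonist wells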
# TAAR1 antagonist: human TAAR1 antagonism | Q96RJ0 | inhibition, % at 3 µM | actives 1.5% (n = 360,000) | CHO RD-HGA16 TAAR1, Fluo-8 calcium fluorescence, antagonist;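 active means inhibition above a per-plate cutoff, the mean inhibition of test compounds on that plate plus 3 SD, cut at about 49% in these data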;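 further: 0% = DMSO plus EC80 beta-PEA response and 100% = DMSO alone without agonist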
#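 Test system – hTAAR1-expressing CHO RD-HGA16 cells, Gα16-coupled · Also added – β-PEA at EC80 concentration, post-compound challenge · Compound – 3 µM, single point · Incubation – dye loading 75 min at 37 °C, then 30 min room temperature · Measured by – Fluo-8 intracellular calcium dye fluorescence, real-time kinetic reads · Benchmarks – vehicle and agonist controls · Replicates – singlicate, one well per test compound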
# TAAR1 agonist: agonists of human TAAR1; actives 0.99% (n = 360,000); AID 624467; Q96RJ0; CHO RD-HGA16 TAAR1, Fluo-8 calcium fluorescence; vehicle wells 0%, saturating PEA agonist 100%; activation, % at 3 µM;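 active means activation above the mean activation of all test compounds in the run plus 3 SD, cut at about 38% in these data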
#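 System: CHO RD-HGA16 cells carrying human TAAR1 plus Gα16; Incubation: 17-24 h seeding, 75 min 37 °C dye, 30 min RT; Measured by: Fluo-8 fluorescence, 5 s baseline then 140 s kinetic read; Control set: DMSO and PEA EC100; Replication: single well for each compound.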
# GalR3 antagonist: human GalR3 antagonism; HEK293 GalR3-CNG cAMP membrane potential fluorescence; galR3 body fused to GalR1 C-terminus; inhibition, % at 3 µM; actives 0.44% (n = 360,000); AID 651719;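 active means inhibition above the screen-wide average plus 3 SD, cut at about 13% in these data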;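 further: forskolin and galanin both at EC90 stimulate the cells; cAMP rise reported by CNG channel membrane potential dye signal; 0% = forskolin plus galanin with DMSO and 100% = forskolin alone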
# * marks the source's active call; other numbers are inactive results; nt = no result given. Shown are actives, neighbours in structure and some others; about 4.2% of the full set was active somewhere.
SMILES,OX1R antag-1,CHO parental Ca,OX1R antag-2,TAAR1 antagonist,TAAR1 agonist,GalR3 antagonist
COc1ccc(Br)cc1CNC(=O)c1ccc2c(c1)N(C)CCS2,57*,-17,-24,-2,-1,nt
COc1ccc(CNC(=S)N2CCN(Cc3ccccc3)CC2)cc1,1,-11,-8,-10,1,2
CCNC(=S)N1CCN(c2nc(-c3cccc(OC)c3)cs2)CC1,19,11,-7,48,11,-4
CCCCC(CC)CN=C(N)NC(N)=NCCCCCCN=C(N)NC(N)=NCC(CC)CCCC (stereo unspecified),34,84*,79*,nt,nt,nt
CCOC(=O)C1=NN(C(=O)c2ccccc2)C(O)(c2ccc(C)cc2)C1 (stereo unspecified),17,-17,-28,-14,38*,-5
COC(=O)c1nn(-c2ccc(OC)cc2)c(=O)cc1NN,19,-15,-4,-7,6,-4
O=C(Nc1cccnc1)c1cn(-c2ccccc2)nc1-c1cccs1,18,-15,-14,50*,11,-3
CCCCCC(=O)Nc1cccc(C2=NOC3(C2)C[C@H](C(N)=O)N(C(=O)CC)C3)c1 (stereo partly specified),1,-12,-2,nt,nt,nt
CC(=O)Nc1cccc(NC(=O)c2ccc(C)c([N+](=O)[O-])c2)c1,17,-1,-4,10,4,-3
Cc1cccc(CS(=O)(=O)c2nnc([C@H](Cc3ccccc3)NC(=O)OC(C)(C)C)o2)c1,17,67*,57*,nt,nt,nt
CCc1nnc(NC(=O)CSc2nnc(-c3ccccc3O)n2CC)s1,11,-13,-26,5,13,-7
CCOC(=O)c1ccc(NC(=O)CCc2nc(-c3ccc(C)cc3)no2)cc1,14,33*,0,0,15,-2
COc1ccc(CCNC(=O)N2c3ccccc3Sc3ccccc32)cc1,45,36*,30,44,12,-3
Cc1ccc(CNc2nc(N)c([N+](=O)[O-])c(NCCO)n2)cc1,21,-25,-27,-1,8,-5
Cn1c(N)c(C(=O)COC(=O)c2ccccc2C(=O)c2ccc(Cl)c([N+](=O)[O-])c2)c(=O)n(C)c1=O,36*,-2,12,nt,nt,nt
Cc1sc2ncnc(NCc3ccccc3)c2c1C,27,35*,0,19,-2,1
Cc1ccc(C)c(NC(=O)c2nnn(Cc3ccccc3)c2N)c1,8,-3,-2,-7,13,-1
Oc1ccc2ccccc2c1/C=N/n1cnnc1,11,-6,9,-3,11,-4
Cc1ccccc1Nc1c([N+](=O)[O-])cncc1[N+](=O)[O-],63*,-5,2,-20,-1,-4
CCCCN(CC)CCCNC(=O)C1CCN(c2ncnc3c2sc2cccc(F)c23)CC1,62*,-15,-11,-19,1,-3
COc1cccc(OC)c1C(=O)Nc1cccc2c1CCCC2,73*,-3,-9,-2,1,-11
C[C@H](CO)N1C[C@H](C)[C@@H](CN(C)C(=O)Nc2ccc3c(c2)OCO3)Oc2c(NC(=O)Nc3ccc(C(F)(F)F)cc3)cccc2C1=O,16,-7,6,80*,34,-6
COc1ccc(O)c(/C=N/Nc2nc3ccccc3[nH]2)c1,19,-16,-40,12,42*,-1
COc1ccc(Cl)cc1NC(=O)COC(=O)CCCC1=NS(=O)(=O)c2ccccc2N1,5,-12,-27,23,9,-8
CN1CCN(c2ccc(NC(=O)c3ccc(Oc4ccccc4)cc3)cc2)CC1,12,-3,-10,5,38*,-7
SMILES,OX1R antag-1,CHO parental Ca,OX1R antag-2,TAAR1 antagonist,TAAR1 agonist,GalR3 antagonist
CC1CCN(C(=O)CSc2nnc(Cn3c(=O)sc4ccccc43)n2C)CC1,4,0,-18,-1,-1,3
CCC(CC)Nc1ccc(C(CC(N)=O)NC(=O)Cc2ccc(Br)cc2)cc1[N+](=O)[O-] (stereo unspecified),6,-12,-27,14,27,-4
O=C(c1cc(COc2ccc(F)cc2Cl)on1)N1CCCC(OCc2cccnc2)C1 (stereo unspecified),26,8,-22,-7,5,7
O=C(N/N=C\c1cn[nH]c1-c1ccccc1)c1ccc([N+](=O)[O-])cc1,36,-14,-9,-3,2,2
C=CCn1c(=N)c(C(=O)NCCCOC)cc2c(=O)n3cccc(C)c3nc21,61*,-5,-20,-2,-1,-1
O=C(Nc1ccc(F)cc1)C1CCCN(S(=O)(=O)c2cccc3nonc23)C1 (stereo unspecified),28,4,4,7,0,-8
Cc1cc(/C=N/NC(N)=S)c(C)n1-c1ccc(Cl)c(Cl)c1,2,-11,3,50*,31,-5
COc1cccc(-c2nn(C)c3sc(C(=O)NCc4ccc(C)o4)cc23)c1,72*,-22,-25,11,7,-3
Cc1ccc(-c2noc(CCCC(=O)NC3CCCCC3)n2)cc1,9,40*,-7,9,-1,-9
COc1ccc(OCC(=O)NNC(=O)C2CCN(c3ncnc4sc(C)c(C)c34)CC2)cc1,6,-14,-23,29,10,-7
COc1ccc(-c2cc(C(=O)OCC(=O)N3CCCCC3)c3ccccc3n2)cc1OC,15,-26,-25,71*,9,-6
CCOc1cc(C(=S)N2CCCC2)ccc1OCC(=O)Nc1c(C)cc(C)cc1C,66*,-21,15,-27,2,-3
Cc1cc(C)c(O)c(-c2cc(C(=O)Nc3ccc(S(=O)(=O)N4CCOCC4)cc3)[nH]n2)c1,24,34*,40,38,15,1
COc1ccccc1/C=N/NC(=O)c1nnn(-c2nonc2N)c1CN(C)c1ccccc1,37,-13,30,37,-2,-8
O=C(CCC(=O)c1cccs1)OCC(=O)c1ccc(F)cc1,8,1,-7,-8,0,-3
COc1cc(CN(CC(C)C)S(=O)(=O)c2ccccc2Br)cc(OC)c1,34*,-20,35,10,2,-6
Cc1ccc(C)c(S(=O)(=O)N2CCCC2CNC(=O)c2ccc([N+](=O)[O-])cc2)c1 (stereo unspecified),54*,-2,-31,-21,1,-1
O=C(c1ccccc1)N1N=C(c2ccccc2)CC1(O)C(F)(F)F (stereo unspecified),-3,-14,-23,-4,-3,7
COC(=O)C1(Cc2ccccc2)NC(c2ccc(F)cc2)C2C(=O)N(C)C(=O)C21 (stereo unspecified),1,-10,-14,-7,2,-1
COC(=O)c1ccc(/C=C/C(=O)OCC(=O)Nc2sccc2C(N)=O)cc1,56*,22,33,nt,nt,nt
COc1ccc([C@H]2C[C@H](n3cc(-c4ccc(F)cc4)nn3)[C@@H](O)CN2C(=O)C2CCCCC2)cc1,nt,nt,nt,8,0,-7

# Source: PubChem BioAssay
